Measured values as given in ChEMBL document CHEMBL1938298, “Synthesis and characterization of [¹²⁵I]2-iodo N-[(S)-{(S)-1-methylpiperidin-2-yl}(phenyl)methyl]3-trifluoromethyl-benzamide as novel imaging probe for glycine transporter 1” (Bioorg Med Chem, 2011).
Calls of active or inactive are those of the source. The calls are words filed in the database; no cut-off is given here.

Key:
[1] = test system: Brain; experiment: Drug uptake in ddY mouse brain at 11.1 kBq, iv after 30 min by gamma counting; assay type: ADME, organism-based; conditions: in vivo, 0.5 h
Method in brief: (§1)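 Male ddY mice (6 weeks, 30–35 g) received about 11.1 kBq [125I]tracer in 0.1 mL i.v. via tail vein. Killed at set times, organs dissected and weighed, radioactivity gamma counted. Reported as % injected dose/g tissue, mean ± SD, n = 5–6.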

[2] = test system: Blood; experiment: Drug uptake in ddY mouse blood at 11.1 kBq, iv after 60 min by gamma counting; assay type: ADME, organism-based; conditions: in vivo, 1 h; method in brief: as §1
[3] = test system: Brain; experiment: Drug uptake in ddY mouse brain at 11.1 kBq, iv after 180 min by gamma counting; assay type: ADME, organism-based; conditions: in vivo, 3 h; method in brief: as §1
[4] = test system: Heart; experiment: Drug uptake in ddY mouse heart at 11.1 kBq, iv after 0.5 min by gamma counting; assay type: ADME, organism-based; conditions: in vivo; method in brief: as §1
[5] = test system: Blood; experiment: Drug uptake in ddY mouse blood at 11.1 kBq, iv after 15 min by gamma counting; assay type: ADME, organism-based; conditions: in vivo; method in brief: as §1
[6] = test system: Intestine; experiment: Drug uptake in ddY mouse intestine at 11.1 kBq, iv after 180 min by gamma counting; assay type: ADME, organism-based; conditions: in vivo, 3 h; method in brief: as §1
[7] = test system: Lung; experiment: Drug uptake in ddY mouse lung at 11.1 kBq, iv after 180 min by gamma counting; assay type: ADME, organism-based; conditions: in vivo, 3 h
Method in brief: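 Male ddY mice (6 weeks, 30–35 g) were given about 11.1 kBq of [125I]tracer in 0.1 mL i.v. via the tail vein. At each time point the animals were killed and organs dissected, weighed and gamma-counted. Uptake is expressed as % injected dose per gram of tissue, mean ± SD, n = 5–6.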

[8] = Metabolic stability in ddY mouse brain assessed as compound remaining at 185 kBq after 30 mins by radio-TLC; assay type: ADME, tissue-based; conditions: read-out: Stability
[9] = target: T1, Sodium- and chloride-dependent glycine transporter 1 (Rattus norvegicus) (UniProt P28572); experiment: Binding affinity to GlyT1 in rat brain medullary region at 0.03 to 0.04 nM preincubated for 20 mins in binding buffer before compound addition measured after 30 mins by autoradiography in presence of 10 mM GlyT1 substrate glycine relative to control; assay type: tissue-based; conditions: tested as the 125I-labelled form
T1 sequence (whole entry): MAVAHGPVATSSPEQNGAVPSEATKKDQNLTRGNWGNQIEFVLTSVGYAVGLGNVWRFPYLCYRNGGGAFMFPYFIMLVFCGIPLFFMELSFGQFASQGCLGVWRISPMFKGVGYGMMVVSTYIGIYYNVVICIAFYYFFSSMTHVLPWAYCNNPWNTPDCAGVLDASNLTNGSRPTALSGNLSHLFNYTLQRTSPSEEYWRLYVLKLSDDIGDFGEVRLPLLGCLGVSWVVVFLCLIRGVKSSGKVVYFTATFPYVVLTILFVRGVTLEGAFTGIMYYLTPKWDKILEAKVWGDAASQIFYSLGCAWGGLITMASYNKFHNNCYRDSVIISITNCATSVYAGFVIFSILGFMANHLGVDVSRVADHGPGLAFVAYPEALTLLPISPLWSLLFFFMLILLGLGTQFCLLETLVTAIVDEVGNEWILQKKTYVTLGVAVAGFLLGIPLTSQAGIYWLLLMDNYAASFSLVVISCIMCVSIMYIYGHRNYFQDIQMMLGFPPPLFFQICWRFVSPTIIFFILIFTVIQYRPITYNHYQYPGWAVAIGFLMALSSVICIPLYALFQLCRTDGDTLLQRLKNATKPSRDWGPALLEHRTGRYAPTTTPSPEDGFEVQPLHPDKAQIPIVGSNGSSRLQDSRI
Method in brief: (§2)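 Rat brain sagittal sections (20 µm) preincubated 20 min at 25 °C in Tris-HCl buffer pH 7.5 (NaCl, KCl, MgCl2, CaCl2), then 30 min at 25 °C with [125I] tracer (100 kBq, 0.03–0.04 nM) plus competitor (10 µM; glycine 1 or 10 mM). Cold washes, imaging plate 3 days, ROI PSL minus background per mm². % control from ≥triplicate slices, three rats.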

[10] = target: T1, Sodium- and chloride-dependent glycine transporter 1 (Rattus norvegicus); experiment: Binding affinity to GlyT1 in rat brain striatum at 0.03 to 0.04 nM preincubated for 20 mins in binding buffer before compound addition measured after 30 mins by autoradiography in presence of 10 mM GlyT1 substrate glycine relative to control; assay type: tissue-based; conditions: tested as the 125I-labelled form
[11] = target: T1, Sodium- and chloride-dependent glycine transporter 1 (Rattus norvegicus); experiment: Binding affinity to GlyT1 in rat brain cerebellum at 0.03 to 0.04 nM preincubated for 20 mins in binding buffer before compound addition measured after 30 mins by autoradiography in presence of 0.01 mM NMDA receptor glycine site antagonist L-701,324 relative to control; assay type: tissue-based; conditions: tested as the 125I-labelled form; method in brief: as §2
[12] = target: T1, Sodium- and chloride-dependent glycine transporter 1 (Rattus norvegicus); experiment: Binding affinity to GlyT1 in rat brain hippocampus at 0.03 to 0.04 nM preincubated for 20 mins in binding buffer before compound addition measured after 30 mins by autoradiography relative to control; assay type: tissue-based; conditions: tested as the 125I-labelled form
Method in brief: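 Rat brain sagittal sections (20 µm), 20 min preincubation at 25 °C in Tris-HCl pH 7.5 binding buffer, then [125I] tracer (100 kBq, 0.03–0.04 nM) for 30 min at 25 °C. Nonspecific binding taken with 10 µM unlabeled ligand. Imaging-plate read-out as (PSL−BG)/mm². Mean ± SD, n = 4–5 from at least three rats; Mann–Whitney U-test.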

[13] = test system: Mus musculus; experiment: In vivo binding affinity to GlyT1 in ddY mouse brain cerebellum at 200 kBq, iv after 60 mins by autoradiography relative to control; assay type: functional, organism-based; conditions: tested as the 125I-labelled form
Method in brief: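 Ex vivo autoradiography in mice given 200 kBq [125I]tracer i.v. and killed at 60 min. Brains were removed, frozen on dry ice and cut into 20 µm sagittal cryosections, which were exposed to an imaging plate for 7 days. Regional signal was quantified as PSL/mm² (n = 5) and compared to control by Kruskal–Wallis with Dunn's post-test.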

[14] = target: T1, Sodium- and chloride-dependent glycine transporter 1 (Rattus norvegicus); experiment: Binding affinity to GlyT1 in rat brain hippocampus at 0.03 to 0.04 nM preincubated for 20 mins in binding buffer before compound addition measured after 30 mins by autoradiography in presence of 0.01 mM NMDA receptor glycine site antagonist L-701,324 relative to control; assay type: tissue-based; conditions: tested as the 125I-labelled form; method in brief: as §2
[15] = test system: Mus musculus; experiment: In vivo binding affinity to GlyT1 in ddY mouse brain striatum at 200 kBq, iv after 60 mins by autoradiography relative to control; assay type: functional, organism-based; conditions: tested as the 125I-labelled form
[16] = target: T1, Sodium- and chloride-dependent glycine transporter 1 (Rattus norvegicus); experiment: Binding affinity to GlyT1 in rat brain thalamus at 0.03 to 0.04 nM preincubated for 20 mins in binding buffer before compound addition measured after 30 mins by autoradiography in presence of 0.01 mM NMDA receptor glycine site antagonist L-701,324 relative to control; assay type: tissue-based; conditions: tested as the 125I-labelled form
[17] = target: T1, Sodium- and chloride-dependent glycine transporter 1 (Rattus norvegicus); experiment: Binding affinity to GlyT1 in rat brain striatum at 0.03 to 0.04 nM preincubated for 20 mins in binding buffer before compound addition measured after 30 mins by autoradiography in presence of 0.01 mM GlyT2 inhibitor ORG25543 relative to control; assay type: tissue-based; conditions: tested as the 125I-labelled form
[18] = target: T1, Sodium- and chloride-dependent glycine transporter 1 (Rattus norvegicus); experiment: Binding affinity to GlyT1 in rat brain midbrain at 0.03 to 0.04 nM preincubated for 20 mins in binding buffer before compound addition measured after 30 mins by autoradiography in presence of 0.01 mM GlyT1 inhibitor SSR504734 relative to control; assay type: tissue-based; conditions: tested as the 125I-labelled form; method in brief: as §2
[19] = target: T1, Sodium- and chloride-dependent glycine transporter 1 (Rattus norvegicus); experiment: Binding affinity to GlyT1 in rat brain cerebral cortex at 0.03 to 0.04 nM preincubated for 20 mins in binding buffer before compound addition measured after 30 mins by autoradiography in presence of 0.01 mM GlyT1 inhibitor SSR504734 relative to control; assay type: tissue-based; conditions: tested as the 125I-labelled form; method in brief: as §2

Drug uptake [1] [% ID/g]	Drug uptake [2] [% ID/g]	Drug uptake [3] [% ID/g]	Drug uptake [4] [% ID/g]	Drug uptake [5] [% ID/g]	Drug uptake [6] [% ID/g]	Drug uptake [7] [% ID/g]	remaining at 0.5 h [8] [%]	Activity [9] [%]	Activity [10] [%]	Activity [11] [%]	Activity [12]	Activity [14] [%]	Activity [16] [%]	Activity [17] [%]	Activity [18] [%]	Activity [19] [%]	SMILES	Activity [13]	Activity [15]
2.17	0.8	0.73	8.19	0.69	17.13	9.34	90	–	–	–	–	–	–	–	–	–	CN1CCCC[C@H]1[C@@H](NC(=O)c1cccc(C(F)(F)F)c1[125I])c1ccccc1	–	–
–	–	–	–	–	–	–	–	61.2	47.6	87.1	inactive	90.9	87.1	104	28.9	29.3	CN1CCCC[C@H]1[C@@H](NC(=O)c1cccc(C(F)(F)F)c1I)c1ccccc1	Active	inactive
